Published values collected from several papers.
Compare with care: the assays were run in different laboratories.
Target: Tyrosine-protein kinase Fyn (FYN, Homo sapiens, UniProt P06241)

With `CNC(=O)c1cc(Oc2ccc(NC(=O)Nc3ccc(Cl)c(C(F)(F)F)c3)cc2)ccn1` the inhibition was 44% (enzyme activity; inhibitor; 10 µM).
For `Cc1cc(NC(=O)c2cccc(S(F)(F)(F)(F)F)c2)cc(-n2ccn3nc(-c4cccnc4)cc23)c1`, the remaining binding was 81.3% (cell-free assay; competition with immobilised ligand; 1 µM).
`c1ccc(CNc2nc(N3CCOc4ccccc43)nc3c2CCCC3)cc1` has an inhibition of -18% (target engagement in cells; inhibitor; chemoproteomics; 20 mM).
For `O=C1NC(=O)c2cc(Nc3ccc(F)cc3)c(Nc3ccc(F)cc3)cc21`, the remaining signal was 99.4% (cell-free assay; 0.5 µM).
`CNCc1ccc(-c2cc(-c3nc(-c4ccc(S(=O)(=O)C(C)C)cc4)cnc3N)on2)cc1` gave an inhibition of 27% (enzyme activity; inhibitor; 2 µM).
The inhibition of `Cn1cnc(Br)c1C1=CN(c2ncnc3[nH]cnc23)CCS1` is reported as 44% (enzyme activity; inhibitor; radiometric; 2 µM).
`Nc1ncnc2occ(-c3ccc(NC(=O)Nc4cc(C(F)(F)F)ccc4F)cc3)c12` gave a remaining activity of 2.8% (enzyme activity; inhibitor; 20 µM).
The inhibition of `CCCS(=O)(=O)Nc1ccc(F)c(C(=O)c2c[nH]c3ncc(-c4ccc(Cl)cc4)cc23)c1F` is reported as < 20% (enzyme activity; inhibitor; 1 µM).
With `CC/C(=N\NC(=O)NCc1cccc(O)c1)c1ccc(O)c(C)c1O` the inhibition was 0.5% (enzyme activity; inhibitor; 0.1 µM).
The inhibition of `COc1cc2ncnc(Nc3ccc(Oc4ccccc4)cc3C)c2cc1OC` is reported as 83% (enzyme activity; inhibitor; 1 µM).
For `CCN(CC)CCNC(=O)c1c(C)[nH]c(/C=C2\C(=O)Nc3ccc(Cl)cc32)c1C`, the remaining activity was 28.4% (enzyme activity; inhibitor; 0.5 µM).
With `CC(=O)c1c(NS(C)(=O)=O)c2cc(-c3ccc(Cl)cc3)c(-c3ccc(Cl)cc3Cl)nc2n(C)c1=O` the remaining binding was 92% (cell-free assay; competition with immobilised ligand; 1 µM).
With `Cc1cnc(NC2CCOCC2)nc1-n1cnc(C(=O)NC(CN)c2cc(F)cc(Cl)c2)c1` (centres unmarked) the remaining activity was 100% (enzyme activity; inhibitor; radiometric; 1 µM).
With `Cc1ccc(C(=O)NCc2ccsc2)cc1C#Cc1cn(C(C)C)c2ncnc(N)c12` the activity vs control was 3% (enzyme activity; inhibitor; 1 µM).
With `COc1ccc2cc(OCC3(C(=O)O)CN(C(=O)c4ccc(F)cc4)C3)ccc2c1` the remaining binding was 100% (cell-free assay; competition with immobilised ligand; 1 µM).
With `CC(C)(O)[C@H]1CC[C@H](Nc2ccc3ncc(-c4cccc(C(F)(F)F)c4)n3n2)CC1` the remaining activity was 22.4% (enzyme activity; inhibitor; 1 µM).
With `COc1cc2ncnc(Nc3ccc(F)c(Cl)c3)c2cc1OCCCN1CCOCC1` the remaining signal was 92.2% (cell-free assay; 0.5 µM).
`Cc1nc(C2CCN(C(=O)c3ccc(OC(F)(F)F)cc3N)CC2)c2ncc(N3CCN(C)CC3)cc2n1` has a remaining binding of 96% (cell-free assay; competition with immobilised ligand; 1 µM).
`O=C(Nc1cnn(-c2csc(C(=O)NC3COC3)c2)c1)Nc1ccccc1Cl` gave a remaining activity of 97.8% (enzyme activity; inhibitor; 5 µM).
With `CC(C)(C)c1nc(-c2cccc(NS(=O)(=O)c3c(F)cccc3F)c2F)c(-c2ccnc(N)n2)s1` the remaining activity was 36% (enzyme activity; inhibitor; radiometric; 1 µM).
The remaining signal of `O=C1Nc2ccc(Cl)cc2C1=Cc1cc(Cl)c(O)c(Cl)c1` is reported as 73% (cell-free assay; 0.5 µM).
`CNC(=O)Nc1ccc2c(c1)CC[C@@]21OC(=O)N(CC(=O)N(Cc2ccc(F)cc2)[C@@H](C)C(F)(F)F)C1=O` gave a remaining binding of 100% (cell-free assay; competition with immobilised ligand; 1 µM).
The remaining activity of `O=C(Nc1cnn(-c2csc(C(=O)NC3COC3)c2)c1)Nc1c(F)cccc1Cl` is reported as 90.3% (enzyme activity; inhibitor; 5 µM).
`CCN(CC)CCNC(=O)c1c(C)[nH]c(/C=C2\C(=O)Nc3ccc(F)cc32)c1C` has an inhibition of 35% (enzyme activity; inhibitor; 0.3 µM).
`Cc1ccc(NC(=O)c2ccc(C)c(C(F)(F)F)c2)cc1C#Cc1nn(C2CCC(O)CC2)c2ncnc(N)c12` (centres unmarked) gave a remaining signal of 0% (cell-free assay; 10 µM).
The remaining binding of `Cc1nc(Cc2cccc(C(F)(F)F)c2)sc1-c1ccc(C(N)=O)nc1` is reported as 100% (cell-free assay; competition with immobilised ligand; 1 µM).
`Cc1ccc(C(=O)Nc2ccc(CN3CCN(C)CC3)c(C(F)(F)F)c2)cc1C#Cc1cnc2cccnn12` gave a remaining activity of 28% (enzyme activity; inhibitor; 23.5 nM).
With `C[S+]([O-])c1ccc(-c2nc(-c3ccncc3)c(-c3ccc(F)cc3)[nH]2)cc1` (centres unmarked) the remaining signal was 89.8% (cell-free assay; 0.5 µM).
`CN(C(=O)c1ccccc1)c1cc(N(C)c2ccc3c(c2)CCc2ccc(C(=O)NCCN4CCOCC4)cc2C3=O)ccc1F` gave a remaining binding of 61% (cell-free assay; competition with immobilised ligand; 1 µM).
`C#Cc1cccc(Nc2ncnc3cc(OCCOC)c(OCCOC)cc23)c1` has a remaining signal of 94.7% (cell-free assay; 0.5 µM).
`COc1ccc2c(O[C@@H]3C[C@H]4C(=O)N[C@]5(C(=O)O)CC5/C=C\CCCCC[C@H](NC(=O)OC5CCCC5)C(=O)N4C3)cc(-c3csc(NC(=O)C(C)C)n3)nc2c1C` (some centres unmarked) gave a remaining binding of 100% (cell-free assay; competition with immobilised ligand; 1 µM).
For `CCN(CC)c1ccc(C2=NNC(=O)CC2C)cc1[N+](=O)[O-]` (centres unmarked), the remaining activity was 110% (enzyme activity; inhibitor; 10 µM).
